Results taken from ChEMBL document CHEMBL1124301, “Enantioselectivity of muscarinic antagonists. 2,2-Dicyclohexyl-5-[(dimethylamino)methyl]-1,3-oxathiolane methiodides and related 3-oxides” (J Med Chem, 1988).
“And” between values parts separate entries of the source, which are not always exact repeats. Equal entries are not always repeated.

What was measured:
[1] = target: Muscarinic acetylcholine receptor; assay: Antagonist activity against Muscarinic acetylcholine receptor of guinea pig heart.; format: functional, Cavia porcellus
[2] = target: Muscarinic acetylcholine receptor; assay: Antagonist activity against Muscarinic acetylcholine receptor of rat bladder; format: functional
In short: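 Longitudinal bladder strip (2 mm wide, urethra to apex) in PSS at 37 °C, recorded isometrically, equilibrated 30 min. Carbachol dose-response curves run at 30-min intervals, with the second taken as control. After 30 min antagonist incubation, the curve was repeated.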

[3] = target: Muscarinic acetylcholine receptor; assay: Antagonist activity against Muscarinic acetylcholine receptor of guinea pig ileum; format: functional, tissue-based, Cavia porcellus
[4] = target: Muscarinic acetylcholine receptor; assay: Antagonist activity against Muscarinic acetylcholine receptor of guinea pig heart; format: functional, Cavia porcellus

## C[N+](C)(C)C[C@@H]1C[S@@+]([O-])C(C2CCCCC2)(C2CCCCC2)O1.[I-] (racemic)
[1]
  pA2: 6.77 and 6.63
[2]
  pA2: 6.03
[3]
  pA2: 6.24

## C[N+](C)(C)C[C@@H]1C[S@+]([O-])C(C2CCCCC2)(C2CCCCC2)O1.[I-] (racemic)
[1]
  pA2: 6.27 and 6.06
[2]
  pA2: 5.99
[3]
  pA2: 6.4

## C[N+](C)(C)C[C@@H]1CSC(C2CCCCC2)(C2CCCCC2)O1.[I-] (racemic)
[1]
  pA2: 6.38
[4]
  pA2: 6.12
[2]
  pA2: 6.26
[3]
  pA2: 6.95

## C[N+](C)(C)C[C@@H]1CSC(C2CCCCC2)(C2CCCCC2)O1.[I-] (stereo in doubt; (+)-2)
[1]
  pA2: 6.37 and 6.42
[2]
  pA2: 6.28
[3]
  pA2: 6.98

## C[N+](C)(C)C[C@@H]1C[S@@+]([O-])C(C2CCCCC2)(C2CCCCC2)O1.[I-] (stereo in doubt; (+)-4)
[1]
  pA2: 5.55 and 5.4
[2]
  pA2: 5.51
[3]
  pA2: 5.81

## C[N+](C)(C)C[C@@H]1C[S@+]([O-])C(C2CCCCC2)(C2CCCCC2)O1.[I-] (stereo in doubt; (+)-6)
[1]
  pA2: 6.45 and 6.31
[2]
  pA2: 6.27
[3]
  pA2: 6.32

## C[N+](C)(C)C[C@@H]1CSC(C2CCCCC2)(C2CCCCC2)O1.[I-] (stereo in doubt; (-)-2)
[1]
  pA2: 6.02 and 6.05
[2]
  pA2: 6.34
[3]
  pA2: 6.92

## C[N+](C)(C)C[C@@H]1C[S@@+]([O-])C(C2CCCCC2)(C2CCCCC2)O1.[I-] (stereo in doubt; (-)-4)
[1]
  pA2: 6.79 and 6.65
[2]
  pA2: 6.36
[3]
  pA2: 6.69

## C[N+](C)(C)C[C@@H]1C[S@+]([O-])C(C2CCCCC2)(C2CCCCC2)O1.[I-] (stereo in doubt; (-)-6)
[1]
  pA2: 5.61 and 5.59
[2]
  pA2: 5.48
[3]
  pA2: 5.92
